Assay: Adverse events regardless of attribution
Type: in vivo, human
Method in brief: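 Children with recurrent/refractory CNS tumours took oral drug once daily, continuously, in 28-day cycles. Dosing was stratified by EIACD use, with start/escalation levels 20–40 mg/m² (no EIACD) or 15–32 mg/m² (EIACD). Monitoring included weekly exam, serum chemistries, CBC and urine protein for 8 weeks, and TSH before each cycle. Events other than hypertension were graded by CTCAE v3, later v4.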

Compound: COc1cc2c(Oc3ccc4[nH]c(C)cc4c3F)ncnc2cc1OCCCN1CCCC1 [cediranib, Cediranib]
- Abdominal pain, events (patients) (grade 1 AE): 5(5)
- Acidosis, events (patients) (grade 1 AE): 7(5)
- Alanine aminotransferase increased, events (patients) (grade 1 AE): 44(25)
- Alkaline phosphatase increased, events (patients) (grade 1 AE): 4(3)
- Anal mucositis, events (patients) (grade 1 AE): 1(1)
- Anal pain, events (patients) (grade 1 AE): 1(1)
- Anemia, events (patients) (grade 1 AE): 4(4)
- Anorexia, events (patients) (grade 1 AE): 9(9)
- Aspartate aminotransferase increased, events (patients) (grade 1 AE): 38(20)
- Back pain, events (patients) (grade 1 AE): 4(3)
- Blood bilirubin increased, events (patients) (grade 1 AE): 17(10)
- Bone pain, events (patients) (grade 1 AE): 1(1)
- Cardiac troponin I increased, events (patients) (grade 1 AE): 1(1)
- Chest wall pain, events (patients) (grade 1 AE): 1(1)
- Cholesterol high, events (patients) (grade 1 AE): 1(1)
- Chronic kidney disease, events (patients) (grade 1 AE): 1(1)
- Constipation, events (patients) (grade 1 AE): 7(4)
- Cough, events (patients) (grade 1 AE): 4(4)
- Creatinine increased, events (patients) (grade 1 AE): 3(2)
- Dehydration, events (patients) (grade 1 AE): 2(2)
- Depression, events (patients) (grade 1 AE): 3(3)
- Diarrhea, events (patients) (grade 1 AE): 44(30)
- Dizziness, events (patients) (grade 1 AE): 3(3)
- Dry mouth, events (patients) (grade 1 AE): 1(1)
- Dry skin, events (patients) (grade 1 AE): 1(1)
- Dyspepsia, events (patients) (grade 1 AE): 3(3)
- Edema face, events (patients) (grade 1 AE): 1(1)
- Edema limbs, events (patients) (grade 1 AE): 2(2)
- Endocrine disorders - Other, specify, events (patients) (grade 1 AE): 1(1)
- Epistaxis, events (patients) (grade 1 AE): 6(5)
- Eye disorders - Other, specify, events (patients) (grade 1 AE): 1(1)
- Fatigue, events (patients) (grade 1 AE): 11(10)
- Fecal incontinence, events (patients) (grade 1 AE): 2(2)
- Fever, events (patients) (grade 1 AE): 2(2)
- GGT increased, events (patients) (grade 1 AE): 1(1)
- Gastritis, events (patients) (grade 1 AE): 2(2)
- Gastrointestinal disorders - Other, specify, events (patients) (grade 1 AE): 1(1)
- Headache, events (patients) (grade 1 AE): 21(12)
- Hematuria, events (patients) (grade 1 AE): 5(3)
- Hemoglobin increased, events (patients) (grade 1 AE): 11(6)
- Hoarseness, events (patients) (grade 1 AE): 1(1)
- Hypercalcemia, events (patients) (grade 1 AE): 6(3)
- Hyperglycemia, events (patients) (grade 1 AE): 19(14)
- Hyperkalemia, events (patients) (grade 1 AE): 3(3)
- Hypermagnesemia, events (patients) (grade 1 AE): 14(9)
- Hypernatremia, events (patients) (grade 1 AE): 8(5)
- Hypertension, events (patients) (grade 1 AE): 21(14)
- Hyperthyroidism, events (patients) (grade 1 AE): 2(2)
- Hypoalbuminemia, events (patients) (grade 1 AE): 25(16)
- Hypocalcemia, events (patients) (grade 1 AE): 23(14)
- Hypoglycemia, events (patients) (grade 1 AE): 5(5)
- Hypokalemia, events (patients) (grade 1 AE): 20(16)
- Hypomagnesemia, events (patients) (grade 1 AE): 8(6)
- Hyponatremia, events (patients) (grade 1 AE): 23(12)
- Hypophosphatemia, events (patients) (grade 1 AE): 15(12)
- Hypothyroidism, events (patients) (grade 1 AE): 10(10)
- INR increased, events (patients) (grade 1 AE): 1(1)
- Investigations - Other, specify, events (patients) (grade 1 AE): 2(2)
- Joint effusion, events (patients) (grade 1 AE): 1(1)
- Leukoencephalopathy, events (patients) (grade 1 AE): 1(1)
- Lymphocyte count decreased, events (patients) (grade 1 AE): 13(10)
- Malaise, events (patients) (grade 1 AE): 3(1)
- Mucositis oral, events (patients) (grade 1 AE): 1(1)
- Myalgia, events (patients) (grade 1 AE): 1(1)
- Nausea, events (patients) (grade 1 AE): 18(13)
- Nervous system disorders - Other, specify, events (patients) (grade 1 AE): 2(2)
- Neutrophil count decreased, events (patients) (grade 1 AE): 13(8)
- Non-cardiac chest pain, events (patients) (grade 1 AE): 2(2)
- Oral pain, events (patients) (grade 1 AE): 2(2)
- Pain in extremity, events (patients) (grade 1 AE): 6(5)
- Pain, events (patients) (grade 1 AE): 3(3)
- Palmar-plantar erythrodysesthesia syndrome, events (patients) (grade 1 AE): 4(4)
- Platelet count decreased, events (patients) (grade 1 AE): 23(17)
- Proteinuria, events (patients) (grade 1 AE): 22(14)
- Rash acneiform, events (patients) (grade 1 AE): 2(2)
- Rash maculo-papular, events (patients) (grade 1 AE): 6(5)
- Rectal pain, events (patients) (grade 1 AE): 1(1)
- Renal and urinary disorders - Other, specify, events (patients) (grade 1 AE): 1(1)
- Respiratory, thoracic and mediastinal disorders - Other, specify, events (patients) (grade 1 AE): 1(1)
- Serum amylase increased, events (patients) (grade 1 AE): 1(1)
- Skin and subcutaneous tissue disorders - Other, specify, events (patients) (grade 1 AE): 1(1)
- Stomach pain, events (patients) (grade 1 AE): 3(3)
- Urinary frequency, events (patients) (grade 1 AE): 2(2)
- Urinary retention, events (patients) (grade 1 AE): 2(2)
- Vascular disorders - Other, specify, events (patients) (grade 1 AE): 2(2)
- Voice alteration, events (patients) (grade 1 AE): 2(2)
- Vomiting, events (patients) (grade 1 AE): 33(19)
- Weight loss, events (patients) (grade 1 AE): 2(2)
- White blood cell decreased, events (patients) (grade 1 AE): 17(14)
- Abdominal pain, events (patients) (grade 2 AE): 5(5)
- Alanine aminotransferase increased, events (patients) (grade 2 AE): 18(10)
- Anemia, events (patients) (grade 2 AE): 1(1)
- Anorexia, events (patients) (grade 2 AE): 6(6)
- Arthralgia, events (patients) (grade 2 AE): 1(1)
- Aspartate aminotransferase increased, events (patients) (grade 2 AE): 4(4)
- Back pain, events (patients) (grade 2 AE): 1(1)
- Blood bilirubin increased, events (patients) (grade 2 AE): 1(1)
- Bone pain, events (patients) (grade 2 AE): 2(2)
- Confusion, events (patients) (grade 2 AE): 1(1)
- Constipation, events (patients) (grade 2 AE): 2(2)
- Cough, events (patients) (grade 2 AE): 1(1)
- Creatinine increased, events (patients) (grade 2 AE): 2(2)
- Dehydration, events (patients) (grade 2 AE): 2(2)
- Diarrhea, events (patients) (grade 2 AE): 16(11)
- Dizziness, events (patients) (grade 2 AE): 2(1)
- Dyspepsia, events (patients) (grade 2 AE): 1(1)
- Dysphasia, events (patients) (grade 2 AE): 1(1)
- Endocrine disorders - Other, specify, events (patients) (grade 2 AE): 1(1)
- Fatigue, events (patients) (grade 2 AE): 10(10)
- Fever, events (patients) (grade 2 AE): 1(1)
- Flushing, events (patients) (grade 2 AE): 3(1)
- Gastrointestinal disorders - Other, specify, events (patients) (grade 2 AE): 1(1)
- Headache, events (patients) (grade 2 AE): 10(7)
- Hemoglobin increased, events (patients) (grade 2 AE): 1(1)
- Hydrocephalus, events (patients) (grade 2 AE): 2(2)
- Hyperglycemia, events (patients) (grade 2 AE): 3(3)
- Hypernatremia, events (patients) (grade 2 AE): 4(1)
- Hypertension, events (patients) (grade 2 AE): 28(28)
- Hypoalbuminemia, events (patients) (grade 2 AE): 9(7)
- Hypocalcemia, events (patients) (grade 2 AE): 3(3)
- Hypoglycemia, events (patients) (grade 2 AE): 1(1)
- Hypomagnesemia, events (patients) (grade 2 AE): 1(1)
- Hypophosphatemia, events (patients) (grade 2 AE): 6(4)
- Hypothyroidism, events (patients) (grade 2 AE): 10(10)
- Hypoxia, events (patients) (grade 2 AE): 1(1)
- Intracranial hemorrhage, events (patients) (grade 2 AE): 4(4)
- Lipase increased, events (patients) (grade 2 AE): 1(1)
- Lymphocyte count decreased, events (patients) (grade 2 AE): 12(8)
- Mucositis oral, events (patients) (grade 2 AE): 2(2)
- Myalgia, events (patients) (grade 2 AE): 2(2)
- Nausea, events (patients) (grade 2 AE): 4(4)
- Nervous system disorders - Other, specify, events (patients) (grade 2 AE): 1(1)
- Neutrophil count decreased, events (patients) (grade 2 AE): 8(5)
- Non-cardiac chest pain, events (patients) (grade 2 AE): 1(1)
- Pain in extremity, events (patients) (grade 2 AE): 3(3)
- Pain, events (patients) (grade 2 AE): 1(1)
- Palmar-plantar erythrodysesthesia syndrome, events (patients) (grade 2 AE): 10(7)
- Pericardial effusion, events (patients) (grade 2 AE): 1(1)
- Peripheral motor neuropathy, events (patients) (grade 2 AE): 2(2)
- Platelet count decreased, events (patients) (grade 2 AE): 3(3)
- Pleural effusion, events (patients) (grade 2 AE): 1(1)
- Proteinuria, events (patients) (grade 2 AE): 15(14)
- Respiratory, thoracic and mediastinal disorders - Other, specify, events (patients) (grade 2 AE): 1(1)
- Reversible posterior leukoencephalopathy syndrome, events (patients) (grade 2 AE): 1(1)
- Seizure, events (patients) (grade 2 AE): 3(3)
- Skin and subcutaneous tissue disorders - Other, specify, events (patients) (grade 2 AE): 1(1)
- Skin ulceration, events (patients) (grade 2 AE): 2(2)
- Urinary retention, events (patients) (grade 2 AE): 1(1)
- Vomiting, events (patients) (grade 2 AE): 6(6)
- Weight loss, events (patients) (grade 2 AE): 2(2)
- White blood cell decreased, events (patients) (grade 2 AE): 5(3)
- Abdominal pain, events (patients) (grade 3 AE): 1(1)
- Alanine aminotransferase increased, events (patients) (grade 3 AE): 7(6)
